Screening results from PubChem.
NSD2 inh: NSD2 (human) methyltransferase inhibition; O96028; NSD2 peptide methylation, AlphaScreen, 120 min; inhibition, % at 12.5 µM; hit rate 0.54% among 310,000; in the data active = inhibition above about 50%
SUMO HTRF inh: blocks human SUMOylation mediated by UBC9; HTRF SUMOylation assay, SAE1/SAE2 + UBC9, in vitro; inhibition, % at 35 µM; P63279; hit rate 0.36% among 290,000; AID 2006; in the data active = inhibition above about 50%, passing the limit was not always enough; inconclusive = no clear call, values can overlap the other calls
Target sequence (P63279 whole entry, looked up): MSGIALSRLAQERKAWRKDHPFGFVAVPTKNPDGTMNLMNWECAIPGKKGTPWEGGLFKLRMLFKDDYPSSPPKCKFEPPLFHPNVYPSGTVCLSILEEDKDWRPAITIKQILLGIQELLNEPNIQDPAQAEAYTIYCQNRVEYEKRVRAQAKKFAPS
Fh CTSL1 inh: cathepsin L1 inhibition, PFM18AAP counter-screen. recombinant F. hepatica cathepsin L1, Z-Leu-Arg-MCA fluorescence. inhibition, % at 5.96 µM. hit rate 0.49% among 300,000. AID 1906;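 active = inhibition above the mean of all tested compounds plus 3 SD, set per screening campaign, cut at about 17% in these data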
TDP2 absorb: blocks human TDP2 phosphodiesterase activity; O95551; recombinant TDP2, T5PNP hydrolysis, p-nitrophenol absorbance 415 nm; inhibition, % at 12.8 µM; hit rate 0.34% among 370,000; AID 720702;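 active = inhibition above the mean of all tested compounds plus 3 SD, set per campaign, cut at about 25% in these data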
Target sequence (O95551 whole entry, looked up): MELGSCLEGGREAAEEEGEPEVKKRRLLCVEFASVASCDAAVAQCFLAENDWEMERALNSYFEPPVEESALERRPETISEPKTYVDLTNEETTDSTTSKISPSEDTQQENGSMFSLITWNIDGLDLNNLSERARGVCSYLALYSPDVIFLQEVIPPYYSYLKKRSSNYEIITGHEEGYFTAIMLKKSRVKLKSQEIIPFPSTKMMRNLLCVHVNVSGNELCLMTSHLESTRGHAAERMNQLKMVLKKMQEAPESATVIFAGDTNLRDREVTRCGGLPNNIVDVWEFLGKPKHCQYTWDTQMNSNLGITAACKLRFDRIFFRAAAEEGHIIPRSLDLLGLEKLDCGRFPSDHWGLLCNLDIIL
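Evaluation: % inhibition relative to enzyme-containing and enzyme-free wells. Material: recombinant human TDP2. Benchmarks: enzyme-free and DMSO wells. Timing: enzyme reaction with compound for 2 h at 37 °C. Compound dosing: 12.8 µM only. Measured by: p-Nitrophenol epi absorbance. Reagent: T5PNP substrate at 5 mM, a TopII-DNA adduct mimic. Replication: single well per compound.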
TDP2 confirm: confirmation of human TDP2 inhibitors; shares compounds with TDP2 absorb; inhibition, % at 12.8 µM; recombinant human TDP2, absorbance read-out; hit rate 22% among 1,100; in the data active = inhibition above about 25%
AlphaScreen art: interferes with AlphaScreen signal, flagging NSD2 false positives | shares compounds with NSD2 inh | AlphaScreen artifact counterscreen, preloaded methylated H4 peptide | AC35, µM (doses to about 10 µM) | hit rate 9.4% among 1,500 | AID 1053174; call rule not given here
Large screens that a line does not name were inactive (follow-up assays come after a bar, where shown). A selection: hits, their analogues and other compounds. The true share with any hit is near 1.2%.

O=C1C(=C(I)I)c2ccccc2-c2ccccc21	NSD2 inh 131, TDP2 absorb 98 (no result: SUMO HTRF inh, Fh CTSL1 inh) | TDP2 confirm 88 | AlphaScreen art inactive
c1coc(-c2nc(-c3ccco3)c(-c3ccco3)nc2-c2ccco2)c1	NSD2 inh 149, SUMO HTRF inh inconclusive, TDP2 absorb 50 | TDP2 confirm inactive | AlphaScreen art inactive
COc1ccc(CC2=CC(=O)c3ccccc3C2=O)cc1	NSD2 inh 55, TDP2 absorb 53 | TDP2 confirm inactive | AlphaScreen art inactive
CCc1nc2ccc(C(=O)N(CC)CCN(C)C)cn2c1N(C)C(=O)c1cccc(OC)c1	none (no result: SUMO HTRF inh, Fh CTSL1 inh)
COc1ccc(/C=N/Nc2nnc(C)n2N)cc1OC	NSD2 inh 111, TDP2 absorb 54 | TDP2 confirm inactive | AlphaScreen art inactive
O=C(CO)N/N=C/c1cccc(Cl)c1Cl	none
COc1cc(N)c2ncccc2c1Br	NSD2 inh 152, TDP2 absorb 76 (no result: SUMO HTRF inh, Fh CTSL1 inh) | TDP2 confirm 51 | AlphaScreen art inactive
COc1ccc(C(c2c(C)n(C)n(-c3ccccc3)c2=O)c2c(C)n(C)n(-c3ccccc3)c2=O)cc1OC	none
O=C1C=C(Nc2cccnc2)c2ccccc2C1=O	NSD2 inh 99, TDP2 absorb 72 (no result: SUMO HTRF inh, Fh CTSL1 inh) | TDP2 confirm 59 | AlphaScreen art inactive
Cc1ccc(NC(=S)N2CCC(NC(=O)c3ccccc3)CC2)cc1	none
Cc1cc(Br)cn2c(Cc3cccc(F)c3)c(-c3ccco3)nc12	none (no result: NSD2 inh, SUMO HTRF inh, Fh CTSL1 inh)
COc1ccc(CN2CCN(Cc3cccc(Oc4ccccc4)c3)CC2)c(OC)c1OC	none
CCSc1nc2c(c(=O)[nH]1)C(c1ccc(C)cc1)C1=C(CCCC1=O)N2 (configuration not stated)	none
COCc1[nH]nc2c1C(c1ccc(C)cc1)N(Cc1ccccc1)C2=O (configuration not stated)	none (no result: NSD2 inh, SUMO HTRF inh, Fh CTSL1 inh)
O=C1c2ccccc2C(=O)N1CCc1nc2ccccc2c(=O)n1-c1ccccn1	none
CCOC(=O)[C@]12CCCC=C1N(Cc1ccco1)C(=O)[C@H](CC(=O)N1CCCC1)C2	none (no result: NSD2 inh, SUMO HTRF inh, Fh CTSL1 inh)
Oc1ccccc1CNc1cccc2cccnc12	NSD2 inh 53, SUMO HTRF inh 76, TDP2 absorb 35 | TDP2 confirm inactive | AlphaScreen art inactive
Cn1c(CC(=O)Nc2ccccc2Cl)nnc1SCC(=O)Nc1nncs1	none
Cc1[nH]c(C)c(S(=O)(=O)N(Cc2ccccc2)C(C)(C)C)c1C(=O)N1CCCC1	none
C=CCn1c(NS(=O)(=O)c2ccccc2)c(S(=O)(=O)c2ccc(C)cc2)c2nc3ccccc3nc21	NSD2 inh 115, TDP2 absorb 37 (no result: SUMO HTRF inh) | TDP2 confirm 39 | AlphaScreen art inactive
CCOC(=O)c1c2c(n(Cc3ccccc3)c1C)C(=O)C(=O)c1ccccc1-2	NSD2 inh 63, TDP2 absorb 51 (no result: SUMO HTRF inh, Fh CTSL1 inh) | TDP2 confirm 73 | AlphaScreen art 9.3µM
Cc1nc(COC(=O)c2cc(O)c3ccccc3c2O)cs1	NSD2 inh 78, TDP2 absorb 26 (no result: Fh CTSL1 inh) | TDP2 confirm inactive | AlphaScreen art inactive
O=C1C=C(Nc2ccccc2O)c2ccccc2C1=O	NSD2 inh 94, Fh CTSL1 inh 22, TDP2 absorb 61 | TDP2 confirm 54 | AlphaScreen art inactive
Cc1nnc(N/N=C\c2ccc(-c3cccc(C(=O)O)c3)o2)n1N	NSD2 inh 95, TDP2 absorb 59 | TDP2 confirm inactive | AlphaScreen art inactive
Cc1ccc(C(C[N+](=O)[O-])c2c(C)[nH]n(-c3ccccc3)c2=O)cc1 (configuration not stated)	NSD2 inh 103, SUMO HTRF inh 71, Fh CTSL1 inh 31, TDP2 absorb 34 | TDP2 confirm 32 | AlphaScreen art inactive
COc1cc2[nH]c(Cl)c([N+](=O)[O-])c2cc1OC	NSD2 inh 95, TDP2 absorb 40 | TDP2 confirm inactive | AlphaScreen art inactive
O=c1cccc(-c2ccccc2)[nH]1	none
COc1ccc(S(=O)(=O)NNC(=O)Cc2csc(C)n2)cc1[N+](=O)[O-]	none (no result: SUMO HTRF inh)
COc1cccc(NC(=O)Nc2nc3ncccn3c2-c2ccc(C)cc2)c1	none (no result: NSD2 inh, SUMO HTRF inh, Fh CTSL1 inh)
Cc1nc(C(F)(F)F)ccc1C(=O)N1CCC1(C)C(=O)NCc1ccc(Cl)cc1 (configuration not stated)	none (no result: SUMO HTRF inh, Fh CTSL1 inh)
CN(C)c1ccc(C=c2c3ccccc3n3c2c2ccccc2[n+]3C)cc1	none (no result: NSD2 inh, SUMO HTRF inh, Fh CTSL1 inh)
O=C1CCCCCCCN1Cc1ccccc1	none (no result: SUMO HTRF inh)
CC(Nc1cccc2ccccc12)C(=O)N/N=C/c1ccccn1 (configuration not stated)	NSD2 inh 132, TDP2 absorb 26 | TDP2 confirm inactive | AlphaScreen art inactive
O=C(COC(=O)c1ccc([N+](=O)[O-])s1)Nc1ccccc1	NSD2 inh 69, Fh CTSL1 inh 74, TDP2 absorb 50 | TDP2 confirm inactive | AlphaScreen art inactive
CC1=NN(c2cccc([N+](=O)[O-])c2)C(=O)C1	none
Cc1ccc(-c2nc3c(C)cc(Br)cn3c2Cc2ccccc2C(F)(F)F)cc1	none (no result: NSD2 inh, SUMO HTRF inh, Fh CTSL1 inh)
CCN1C(=O)[C@H]2[C@@H](c3ccc(OC)cc3)N[C@]3(CCCN(Cc4ccc(F)cc4)C3=O)[C@H]2C1=O	none (no result: NSD2 inh, SUMO HTRF inh, Fh CTSL1 inh)
Cc1[nH]n(-c2ccccc2)c(=O)c1C(C[N+](=O)[O-])c1ccc(F)cc1 (configuration not stated)	NSD2 inh 65, SUMO HTRF inh 88, TDP2 absorb 38 | TDP2 confirm inactive | AlphaScreen art inactive
O=c1c(O)cccc2cc(O)c(O)c(O)c12	NSD2 inh 128, SUMO HTRF inh inconclusive, TDP2 absorb 28 | TDP2 confirm inactive | AlphaScreen art 1.6µM
CC1=NOC(=O)/C1=C\c1ccc(-c2cccc(Cl)c2)o1	none (no result: TDP2 absorb)
O=C1C(Nc2cccc(O)c2)=C(N2CCCCC2)C(=O)c2ccccc21	NSD2 inh 64, Fh CTSL1 inh 86, TDP2 absorb 51 | TDP2 confirm 52 | AlphaScreen art inactive
N#CC1C(=O)Nc2cccnc21 (configuration not stated)	NSD2 inh 121, TDP2 absorb 66 (no result: SUMO HTRF inh, Fh CTSL1 inh) | TDP2 confirm inactive | AlphaScreen art inactive
N#Cc1cc2ccc(N3CCOCC3)cc2cc1C#N	NSD2 inh 120, TDP2 absorb 69 | TDP2 confirm inactive | AlphaScreen art inactive
CC(=O)N1CCn2c3c(c(=O)c4cc(C)ccc42)CCC31 (configuration not stated)	NSD2 inh 97, Fh CTSL1 inh 24, TDP2 absorb 34 | TDP2 confirm 50 | AlphaScreen art inactive
Cc1cc(C)cc(OCC(=O)NNC(=O)CC(C)c2ccccc2)c1 (configuration not stated)	none (no result: SUMO HTRF inh, Fh CTSL1 inh)
O=C(NCCCO)c1ccc2nc(-c3ccco3)c(-c3ccco3)nc2c1	NSD2 inh 107, SUMO HTRF inh inconclusive, TDP2 absorb 40 (no result: Fh CTSL1 inh) | TDP2 confirm 31 | AlphaScreen art inactive
O=C1Nc2ccccc2C1Cc1ccccn1 (configuration not stated)	none
COc1ccc(C(c2c(C)[nH]n(-c3ccccc3)c2=O)c2c(C)[nH]n(-c3ccccc3)c2=O)cc1OC	NSD2 inh 98, TDP2 absorb 88 | TDP2 confirm 39 | AlphaScreen art inactive
